Calls of active or inactive are those of the source.
Legend:
Assay type in all cases: functional, cell-based
[1] = test system: MCF7; test: Inhibition of colony formation in human MCF7 cells at 10 uM incubated for 2 weeks by crystal violet staining based assay
Method in brief: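 Cells are seeded at 1 × 10^3/well and treated with peptide (10 μM) for 2 weeks, alone or with JQ1 5 μM, iJMJD6 10 μM, ICI 2.5 μM, or tamoxifen 3 μM (tamoxifen-resistant lines). Colonies are stained with crystal violet, dissolved in 10% acetic acid, and read at 590 nm. Three biological repeats.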

[2] = test system: MCF7; test: Inhibition of cell migration in human MCF7 cells at 10 uM incubated for 24 hrs by inverted microscopic assay
Method in brief: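 Cells are seeded at 5 × 10^5/well and scratched at 80–90% confluence. They are kept in serum-free medium with peptide (10 μM); partner agents are JQ1 5 μM, iJMJD6 10 μM, or ICI 2.5 μM. Wound area is imaged by inverted microscope at 0 and 12 or 24 h. Wound closure % = (A0−A1)/A0 × 100. Three biological repeats.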

[3] = test system: MCF7; test: Cytotoxicity against human MCF7 cells incubated for 1 week by CellTiter 96 Aqueous One Solution based assay; conditions: time 1.0 weeks
Method in brief: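 Cells (2 × 10^3/well, DMEM + 10% FBS, 37 °C, 5% CO2) treated with a concentration gradient of peptide for 1 week. MTS reagent added for 1 h, absorbance read at 490 nm, EC50 derived.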

C[C@]12CC[C@@H]3c4ccc(O)cc4C[C@@H](CCCCCCCCC[S+]([O-])CCCC(F)(F)C(F)(F)F)[C@H]3[C@@H]1CC[C@@H]2O (stereo partly drawn)
active: inhibition [1] | inhibition [2] | Activity [3]

— ChEMBL document CHEMBL5543129, “Peptide Inhibitor Targeting the Extraterminal Domain in BRD4 Potently Suppresses Breast Cancer Both In Vitro and In Vivo” (J Med Chem, 2024)
